Values after ≈ are worked out from the molar mass of the structure shown. Active and inactive are the calls of the source. The calls are words filed in the database; no cut-off is given here.
Columns and labels:
Brugia malayi [1] = experiment: Antifilarial activity against microfilariae Brugia malayi after 48 hrs by MTT assay; type: functional, organism-based
Brugia malayi [2] = experiment: Antifilarial activity against adult Brugia malayi infected in jird assessed as sterilized female worm at 100 mg/kg, sc administered for 5 consecutive days measured on day 51; type: functional; conditions: route subcutaneous
How it was run: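 Jirds carrying i.p.-transplanted adult B. malayi got 100 mg/kg s.c. daily for 5 days, 5 animals per group. They were euthanized on day 51 and worms recovered from the peritoneal cavity. Live females were teased in PBS pH 7.2 and uterine contents examined microscopically. Any abnormal or dead oocytes, eggs or mf counted as sterilized, reported as % sterile females.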

Brugia malayi [3] = experiment: Antifilarial activity against adult Brugia malayi infected in jird assessed as worm mortality at 100 mg/kg, sc administered for 5 consecutive days measured on day 51; type: functional; conditions: route subcutaneous
How it was run: (§1)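 Jirds carrying intraperitoneally transplanted adult B. malayi (sub-periodic strain), 5 animals per group, dosed daily for 5 days. Killed on day 51 after a 50-day observation period. Worms recovered from the peritoneal cavity and scored microscopically for motility, death or encapsulation, giving % adulticidal activity over untreated control, mean ± SE. Live females teased in PBS pH 7.2 to score uterine-content abnormalities as sterilization.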

Brugia malayi [4] = experiment: Antifilarial activity against adult Brugia malayi after 48 hrs by MTT assay; type: functional, organism-based
How it was run: (§2)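 Adult female worms were recovered from jird peritoneal cavity 120–150 days after i.p. L3 inoculation. One worm per well sat in 1000 µL RPMI 1640 with antibiotics and 10% FBS, in duplicate, 48 h at 37 °C in CO2. After motility scoring, worms went through the MTT reduction assay. Result is % inhibition of MTT reduction vs untreated control.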

Brugia malayi [5] = experiment: Antifilarial activity against adult Brugia malayi at 31.25 ug/ml by MTT assay relative to control; type: functional; how it was run: as §2
[6] = (§3) Cytotoxicity against african green monkey Vero cells after 72 hrs by resazurin dye-based fluorimetric analysis; type: cell-based; conditions: chlorocebus sabaeus, Vero cells
How it was run: (§4)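 Vero cells were seeded at 10,000 per well and left overnight at 37 °C in CO2. Samples were tested in triplicate from a 300 µg/mL top concentration in 3:1 serial dilutions, with drug-free and cell-free controls. Resazurin was added after 72 h drug exposure for 2–4 h, then read at ex 536/em 588 nm. CC50 was taken from fluorescence vs concentration.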

Brugia malayi [7] = experiment: Antifilarial activity against microfilariae Brugia malayi assessed as inhibition of motility at 7.8 ug/ml incubated for 48 hrs followed by washout measured after 1 hr in the absence of drug by microscopic analysis; type: functional
How it was run: (§5)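 Microfilariae came from jird peritoneal fluid passed through a 5.0 µm membrane filter. Twenty live mf per well in 200 µL medium, in duplicate, were given two-fold dilutions from 31.25 µg/mL. Incubation matched the adult worms (48 h, 37 °C, CO2). Motility was scored and reported as % reduction vs untreated control.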

Brugia malayi [8] = experiment: Antifilarial activity against adult Brugia malayi assessed as inhibition of motility at 31.25 ug/ml incubated for 48 hrs followed by washout measured after 1 hr in the absence of drug by microscopic analysis; type: functional
How it was run: (§6)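 Single fully motile female worms from jird peritoneal cavity were exposed in duplicate wells (1000 µL RPMI 1640, antibiotics, 10% FBS) to two-fold dilutions from 31.25 µg/mL, 48 h, 37 °C, CO2. Worms were moved to drug-free medium and motility was read microscopically 1 h later. Result is % motility reduction vs untreated control.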

Brugia malayi [9] = experiment: Antifilarial activity against microfilariae Brugia malayi assessed as inhibition of motility at 31.25 ug/ml incubated for 48 hrs followed by washout measured after 1 hr in the absence of drug by microscopic analysis; type: functional; how it was run: as §5
Brugia malayi [10] = experiment: Antifilarial activity against microfilariae Brugia malayi assessed as inhibition of motility at 15.6 ug/ml incubated for 48 hrs followed by washout measured after 1 hr in the absence of drug by microscopic analysis; type: functional; how it was run: as §5
Brugia malayi [11] = experiment: Antifilarial activity against microfilariae Brugia malayi assessed as inhibition of motility at 3.9 ug/ml incubated for 48 hrs followed by washout measured after 1 hr in the absence of drug by microscopic analysis; type: functional; how it was run: as §5
Brugia malayi [12] = experiment: Antifilarial activity against adult Brugia malayi assessed as inhibition of motility at 7.8 ug/ml incubated for 48 hrs followed by washout measured after 1 hr in the absence of drug by microscopic analysis; type: functional; how it was run: as §6
Brugia malayi [13] = experiment: Antifilarial activity against adult Brugia malayi at 3.9 ug/ml by MTT assay relative to control; type: functional; how it was run: as §2
Brugia malayi [14] = experiment: Antifilarial activity against adult Brugia malayi assessed as inhibition of motility at 3.9 ug/ml incubated for 48 hrs followed by washout measured after 1 hr in the absence of drug by microscopic analysis; type: functional; how it was run: as §6
[15] = Selectivity ratio of CC50 for african green monkey Vero cells to IC50 for adult Brugia malayi; type: ADME, cell-based
How it was run: (§7)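 SI = CC50 (Vero, resazurin assay) / IC50. IC50 came from % motility inhibition of adult female worms or mf over two-fold dilutions from MIC down to 0.3 µg/mL. It was derived from a concentration vs % motility-inhibition plot.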

Brugia malayi [16] = experiment: Antifilarial activity against adult Brugia malayi assessed as inhibition of motility at 15.6 ug/ml incubated for 48 hrs followed by washout measured after 1 hr in the absence of drug by microscopic analysis; type: functional; how it was run: as §6
[17] = Selectivity ratio of CC50 for african green monkey Vero cells to IC50 for microfilariae Brugia malayi; type: ADME, cell-based; conditions: for selectivity ratio: Vero cells, read-out: Ratio CC50/IC50; how it was run: as §7
Brugia malayi [18] = experiment: Antifilarial activity against adult Brugia malayi at 1.9 ug/ml by MTT assay relative to control; type: functional; how it was run: as §2
Brugia malayi [19] = experiment: Antifilarial activity against microfilariae Brugia malayi assessed as inhibition of motility at 1.9 ug/ml incubated for 48 hrs followed by washout measured after 1 hr in the absence of drug by microscopic analysis; type: functional; how it was run: as §5
Brugia malayi [20] = experiment: Antifilarial activity against adult Brugia malayi assessed as inhibition of motility at 1.9 ug/ml incubated for 48 hrs followed by washout measured after 1 hr in the absence of drug by microscopic analysis; type: functional; how it was run: as §6
Brugia malayi [21] = experiment: Antifilarial activity against adult Brugia malayi infected in jird assessed as worm mortality at 50 mg/kg, ip administered for 5 consecutive days measured on day 51; type: functional; conditions: route intraperitoneal; how it was run: as §1
Brugia malayi [22] = experiment: Antifilarial activity against adult Brugia malayi at 15.6 ug/ml by MTT assay relative to control; type: functional; how it was run: as §2
Brugia malayi [23] = experiment: Antifilarial activity against adult Brugia malayi at 7.8 ug/ml by MTT assay relative to control; type: functional; how it was run: as §2
Brugia malayi [24] = experiment: Antifilarial activity against adult Brugia malayi infected in jird assessed as sterilized female worm at 50 mg/kg, ip administered for 5 consecutive days measured on day 51; type: functional; conditions: route intraperitoneal
How it was run: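 In the i.p.-transplanted adult B. malayi jird model, 50 mg/kg was given i.p. for 5 consecutive days, 5 animals per group. Necropsy on day 51 recovered peritoneal worms. Live females were teased in PBS pH 7.2 and uterine oocytes, eggs and mf checked microscopically for abnormality or death. Result is % sterilized females.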

Vero = experiment: as §3; type: cell-based; conditions: chlorocebus sabaeus, vero, 72 h; how it was run: as §4
[25] = Brugia malayi, 48 h, read-out: IC50

Molecule | MIC (Brugia malayi [4]) | inhibition at 31.25 µg/mL (Brugia malayi [5]) [%] | CC50 at 72 h [6] [µg/mL] | inhibition at 7.8 µg/mL (Brugia malayi [7]) [%] | inhibition at 31.25 µg/mL (Brugia malayi [8]) [%] | inhibition at 31.25 µg/mL (Brugia malayi [9]) [%] | inhibition at 15.6 µg/mL (Brugia malayi [10]) [%] | selectivity ratio [17] | Activity (Brugia malayi [21]) [%] | MIC (Brugia malayi [1]; Brugia malayi, 48 h) [µg/mL] | IC50 (Brugia malayi [1]; [25]) [µg/mL] | inhibition at 15.6 µg/mL (Brugia malayi [22]) [%] | inhibition at 7.8 µg/mL (Brugia malayi [23]) [%] | Activity (Brugia malayi [24]) [%] | also measured
IVERMECTIN [listing 1 of 2 here] |  |  |  |  |  |  |  |  |  |  |  |  |  |  | MIC (Brugia malayi [1]): 125 µg/mL
CCN(CC)C(=O)N1CCN(C)CC1 [DIETHYLCARBAMAZINE] | inactive |  |  |  |  |  |  |  |  |  |  |  |  |  | Activity (Brugia malayi [2]): 0%; Activity (Brugia malayi [3]): -30.5%; MIC (Brugia malayi [1]): inactive
CC/C=C\C/C=C\C/C=C\CCCCCCCC(=O)OC[C@H](CO[C@@H]1O[C@H](CO[C@H]2O[C@H](CO)[C@H](O)[C@H](O)[C@H]2O)[C@H](O)[C@H](O)[C@H]1O)OC(=O)CCCCCCC/C=C\C/C=C\C/C=C\CC | 3.9 µg/mL (≈ 4.16 µM) | 82.9 | > 100 | 99 | 100 | 100 | 100 | > 62.2 | -58.3 | 15.6 (≈ 16.6 µM) | 1.61 (≈ 1.71 µM) | 75 | 61.8 | 0 | inhibition at 3.9 µg/mL (Brugia malayi [11]): 95%; inhibition at 7.8 µg/mL (Brugia malayi [12]): 100%; inhibition at 3.9 µg/mL (Brugia malayi [13]): 52.1%; inhibition at 3.9 µg/mL (Brugia malayi [14]): 100%; selectivity ratio ([15]; Vero cells, read-out: Ratio CC50/IC50): > 80; inhibition at 15.6 µg/mL (Brugia malayi [16]): 100%; inhibition at 1.9 µg/mL (Brugia malayi [18]): 43.6%; inhibition at 1.9 µg/mL (Brugia malayi [19]): 60%; inhibition at 1.9 µg/mL (Brugia malayi [20]): 90%; IC50 (Brugia malayi [4]): 1.25 µg/mL (≈ 1.33 µM)
IVERMECTIN [listing 2 of 2 here] |  |  |  |  |  |  |  |  |  |  |  |  |  |  | CC50 (Vero): 52.84 µg/mL; Ratio CC50/IC50 ([15]; vero): > 62.11; Ratio CC50/IC50 ([17]; vero): > 27.62; IC50 (Brugia malayi [1]): 3.62 µg/mL
Oc1ccc([C@H]2Oc3cc(O)cc(O)c3C[C@H]2O)cc1 [EPIAFZELECHIN (2R,3R)(-)] |  | 14.8 |  |  | 50 | 59 |  |  |  |  |  |  |  |  | 
CCCCCCCCCCCCCCCCCCCCCCCCCCCCO [OCTACOSANOL] | inactive | 32.6 | > 100 | 85 | 50 | 100 | 95 | > 30.7 | -49.95 | 31.2 (≈ 76.1 µM) | 3.26 (≈ 7.94 µM) | 0 | 0 | 0 | inhibition (Brugia malayi [12]): inactive; inhibition (Brugia malayi [16]): inactive
CCCCCCCC/C=C\CCCCCCCC(=O)OC[C@H](CO[C@@H]1O[C@H](CO[C@H]2O[C@H](CO)[C@H](O)[C@H](O)[C@H]2O)[C@H](O)[C@H](O)[C@H]1O)OC(=O)CCCCCCCCCCCCCCC | inactive | 24.6 | > 100 | 90 | 50 | 100 | 99 | > 95.2 | -54.15 | 31.2 (≈ 34 µM) | 1.05 (≈ 1.14 µM) | 0 | 0 | 0 | inhibition at 3.9 µg/mL (Brugia malayi [11]): 80%; inhibition (Brugia malayi [12]): inactive; inhibition at 3.9 µg/mL (Brugia malayi [13]): 0%; inhibition (Brugia malayi [14]): inactive; inhibition (Brugia malayi [16]): inactive
Oc1cc(O)c2c(c1)O[C@H](c1ccc(O)c(O)c1)[C@H](O)C2 [(-)-EPICATECHIN] |  | 34.8 |  |  | 50 | 50 |  |  |  |  |  |  |  |  | 
O=C(O)c1ccc(O)c(O)c1 [PROTOCATECHUIC ACID] |  | 20.6 |  |  | 50 | 60 |  |  |  |  |  |  |  |  | 
Oc1cc(O)c2c(c1)O[C@@H](c1ccc(O)c(O)c1)[C@H](O)C2 [(-)-CATECHIN] |  | 43.2 |  |  | 60 | 60 |  |  |  |  |  |  |  |  | 
CC/C=C\C/C=C\C/C=C\CCCCCCCC(=O)OC[C@H](CO[C@@H]1O[C@H](CO[C@H]2O[C@H](CO)[C@H](O)[C@H](O)[C@H]2O)[C@H](O)[C@H](O)[C@H]1O)OC(=O)CCCCCCCCCCCCCCC | inactive | 30 | > 100 | 90 | 50 | 100 | 95 | > 37 | -45.8 | 31.2 (≈ 34.1 µM) | 2.7 (≈ 2.95 µM) | 0 | 0 | 0 | inhibition at 3.9 µg/mL (Brugia malayi [11]): 70%; inhibition (Brugia malayi [12]): inactive; inhibition at 3.9 µg/mL (Brugia malayi [13]): 0%; inhibition (Brugia malayi [14]): inactive; inhibition (Brugia malayi [16]): inactive

Reference: ChEMBL document CHEMBL1949569, “Galactolipids from Bauhinia racemosa as a new class of antifilarial agents against human lymphatic filarial parasite, Brugia malayi” (Eur J Med Chem, 2012)
